In brackets after ≈: the same amount, converted by molar mass.
Key:
P388 leukemia (mouse) [1] = test: T/C in % was determined against P388 murine leukemia cells at a dose of 50 x2 mg/kg; 60 - day survivors =0/6
L1210 [2] = test: T/C in % was determined against L1210 murine leukemia cells at a dose of 12.5x2 mg/kg; 60 - day survivors =0/6; format: functional, Mus musculus
L1210 [3] = test: Compound was tested for the concentration required to inhibit L1210 murine leukemia cell growth by 50% of control; format: functional; conditions: Mus musculus, read-out: ID50 (the source's name)
In short: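 L1210 cells grown in suspension in McCoy's 5A with 10% horse serum, glutamine, penicillin and streptomycin at 37 °C in 10% CO2. Drug was added from DMSO to 5 × 10^4 cells/mL at final 0.01, 0.1 and 10 μg/mL. After 72 h continuous exposure, cells were counted on a Coulter counter.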

P388 leukemia (mouse) [4] = test: T/C in % was determined against P388 murine leukemia cells at a dose of 25 x2 mg/kg; 60 - day survivors =0/6
L1210 [5] = test: T/C in % was determined against L1210 murine leukemia cells at a dose of 8 x3 mg/kg; 60 - day survivors =1/6; format: functional, Mus musculus
L1210 [6] = test: T/C in % was determined against L1210 murine leukemia cells at a dose of 4 x3 mg/kg 60 - day survivors =3/6; format: functional, Mus musculus
L1210 [7] = test: T/C in % was determined against L1210 murine leukemia cells at a dose of 12.5 x2 mg/kg; 60 - day survivors =1/6; format: functional, Mus musculus
L1210 [8] = test: T/C in % was determined against L1210 murine leukemia cells at a dose of 25 x3 mg/kg; 60 - day survivors =1/6; format: functional, Mus musculus
L1210 [9] = test: T/C in % was determined against L1210 murine leukemia cells at a dose of 12.5 x3 mg/kg; format: functional, Mus musculus
L1210 [10] = test: T/C in % was determined against L1210 murine leukemia cells at a dose of 50 x3 mg/kg
P388 leukemia (mouse) [11] = test: T/C in % was determined against P388 murine leukemia cells at a dose of 100 x1 mg/kg; Toxic
L1210 [12] = test: T/C in % was determined against L1210 murine leukemia cells at a dose of 25 x3 mg/kg; 60 - day survivors =0/6; format: functional, Mus musculus
L1210 [13] = test: T/C in % was determined against L1210 murine leukemia cells at a dose of 50 x3 mg/kg; 60 - day survivors =0/6; format: functional, Mus musculus
L1210 [14] = test: T/C in % was determined against L1210 murine leukemia cells at a dose of 25x3 mg/kg; 60 - day survivors =3/6; format: functional, Mus musculus
L1210 [15] = test: T/C in % was determined against L1210 murine leukemia cells at a dose of 6.25 x3 mg/kg; 60 - day survivors =1/6; format: functional, Mus musculus

Work on O=C1c2ccsc2C(=O)c2c(NCCN3CC3)ccc(NCCN3CC3)c21 yielded a T/C (P388 leukemia (mouse) [1]) of 114%, a T/C (L1210 [2]) of 104% and an IC50 (L1210 [3]) of 0.0035 µg/mL (≈ 0.00915 µM). The T/C (P388 leukemia (mouse) [4]) was 112%.

O=C1c2ccsc2C(=O)c2c(NCCBr)ccc(NCCBr)c21 showed an IC50 (L1210 [3]) of 5.2 µg/mL (≈ 11.3 µM).

Compound O=C1c2ccsc2C(=O)c2c(NCCO)ccc(NCCO)c21 has an IC50 (L1210 [3]) of over 10 µg/mL.

Compound NCCNc1ccc(NCCN)c2c1C(=O)c1ccsc1C2=O has a T/C (L1210 [5]) of 400%, a T/C (L1210 [6]) of 325% and an IC50 (L1210 [3]) of 0.026 µg/mL (≈ 0.0787 µM). It also gave a T/C (L1210 [7]) of 386%.

In the case of O=C1c2ccccc2C(=O)c2c(NCCNCCO)ccc(NCCNCCO)c21 [AMETANTRONE], the T/C (L1210 [8]) is reported as 203%, the T/C (L1210 [9]) is reported as 177% and the T/C (L1210 [10]) is reported as 146%.

For CN(C)CCNc1ccc(NCCN(C)C)c2c1C(=O)c1ccsc1C2=O, the T/C (P388 leukemia (mouse) [11]) was “Toxic”, the T/C (P388 leukemia (mouse) [1]) was 128% and the T/C (L1210 [12]) was 107%. For the same compound, the IC50 (L1210 [3]) was 0.038 µg/mL (≈ 0.0983 µM), the T/C (P388 leukemia (mouse) [4]) was 108% and the T/C (L1210 [13]) was 109%.

For O=C1c2ccsc2C(=O)c2c(NCCNCCO)ccc(NCCNCCO)c21, the T/C (L1210 [14]) was 333%, the IC50 (L1210 [3]) was 0.064 µg/mL (≈ 0.153 µM) and the T/C (L1210 [15]) was 403%.

— ChEMBL document CHEMBL1125056, “Heterosubstituted anthracene-9,10-dione analogues. The synthesis and antitumor evaluation of 5,8-bis[(aminoalkyl)amino]naphtho[2,3-b] thiophene-4,9-diones” (1990)
